ChEMBL document CHEMBL2029214, “Radiosynthesis and evaluation of an (18)F-labeled positron emission tomography (PET) radioligand for brain histamine subtype-3 receptors based on a nonimidazole 2-aminoethylbenzofuran chemotype” (J Med Chem, 2012)

Experiments:
[1] = target: Histamine receptor H3 (Macaca mulatta) (UniProt Q865E1); assay: Induction of histamine H3 receptor-mediated drug uptake in rhesus monkey brain by PET imaging
Method in brief: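 Male rhesus monkeys (7.3 ± 0.8 kg; n = 4 baseline), ketamine 10 mg/kg i.m. then 1.5% isoflurane in O2. […] [18F]ligand given i.v. Focus 220 microPET, 180 min (one scan 120 min), 45 frames 30 s–5 min, scatter/attenuation corrected, decay-corrected; template-normalized regions; uptake as SUV.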

[2] = target: Alpha-2B adrenergic receptor (Homo sapiens, UniProt P18089); assay: Binding affinity to human recombinant alpha2B adrenergic receptor
[3] = target: Alpha-1D adrenergic receptor (Homo sapiens, UniProt P25100); assay: Binding affinity to human recombinant alpha1D adrenergic receptor
Chain of Alpha-1D adrenergic receptor (P25100 whole entry): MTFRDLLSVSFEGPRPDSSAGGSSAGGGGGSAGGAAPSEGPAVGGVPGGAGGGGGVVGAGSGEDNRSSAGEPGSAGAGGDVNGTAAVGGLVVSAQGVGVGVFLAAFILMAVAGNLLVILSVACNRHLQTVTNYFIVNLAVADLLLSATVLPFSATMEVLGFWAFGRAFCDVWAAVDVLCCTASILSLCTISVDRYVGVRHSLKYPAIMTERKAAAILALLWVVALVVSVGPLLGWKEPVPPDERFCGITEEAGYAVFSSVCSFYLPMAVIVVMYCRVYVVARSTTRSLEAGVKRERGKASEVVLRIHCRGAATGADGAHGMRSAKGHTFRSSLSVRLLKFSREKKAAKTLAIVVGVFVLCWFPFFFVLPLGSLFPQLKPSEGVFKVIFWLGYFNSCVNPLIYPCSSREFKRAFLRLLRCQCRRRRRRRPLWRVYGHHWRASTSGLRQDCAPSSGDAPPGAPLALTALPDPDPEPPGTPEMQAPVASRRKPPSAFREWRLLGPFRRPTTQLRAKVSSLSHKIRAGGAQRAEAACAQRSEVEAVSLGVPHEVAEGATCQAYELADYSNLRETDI

[4] = target: 5-hydroxytryptamine receptor 2A (Homo sapiens, UniProt P28223); assay: Binding affinity to human recombinant 5HT2A receptor
Chain of 5-hydroxytryptamine receptor 2A (P28223 whole entry): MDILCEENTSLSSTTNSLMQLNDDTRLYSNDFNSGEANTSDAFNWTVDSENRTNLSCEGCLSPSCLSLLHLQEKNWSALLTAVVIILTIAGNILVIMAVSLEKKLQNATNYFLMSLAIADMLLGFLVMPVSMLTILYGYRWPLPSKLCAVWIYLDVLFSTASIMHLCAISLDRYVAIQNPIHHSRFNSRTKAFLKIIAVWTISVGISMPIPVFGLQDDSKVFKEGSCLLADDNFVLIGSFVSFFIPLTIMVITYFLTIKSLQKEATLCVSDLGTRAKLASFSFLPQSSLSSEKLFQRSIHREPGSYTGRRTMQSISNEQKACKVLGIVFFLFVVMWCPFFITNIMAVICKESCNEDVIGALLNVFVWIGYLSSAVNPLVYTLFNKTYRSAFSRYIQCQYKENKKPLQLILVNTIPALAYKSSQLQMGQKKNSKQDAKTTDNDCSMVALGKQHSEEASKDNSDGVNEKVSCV
Method in brief: (§1)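 Ki values were taken from in vitro competitive binding assays against each human recombinant receptor.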

D(3) dopamine receptor = D(3) dopamine receptor (Homo sapiens, UniProt P35462); assay: Binding affinity to human recombinant Dopamine D3 receptor
[5] = target: Alpha-2A adrenergic receptor (Homo sapiens, UniProt P08913); assay: Binding affinity to human recombinant alpha2A adrenergic receptor
Histamine H2 receptor = Histamine H2 receptor (Homo sapiens, UniProt P25021); assay: Binding affinity to human recombinant H2 receptor
Histamine H1 receptor = Histamine H1 receptor (Homo sapiens, UniProt P35367); assay: Binding affinity to human recombinant H1 receptor
[6] = target: Sodium-dependent dopamine transporter (Homo sapiens, UniProt Q01959); assay: Binding affinity to human recombinant DAT
[7] = target: Sodium-dependent noradrenaline transporter (Homo sapiens, UniProt P23975); assay: Binding affinity to human recombinant NET
[8] = target: 5-hydroxytryptamine receptor 6 (Homo sapiens, UniProt P50406); assay: Binding affinity to human recombinant 5HT6 receptor
Chain of 5-hydroxytryptamine receptor 6 (P50406 whole entry): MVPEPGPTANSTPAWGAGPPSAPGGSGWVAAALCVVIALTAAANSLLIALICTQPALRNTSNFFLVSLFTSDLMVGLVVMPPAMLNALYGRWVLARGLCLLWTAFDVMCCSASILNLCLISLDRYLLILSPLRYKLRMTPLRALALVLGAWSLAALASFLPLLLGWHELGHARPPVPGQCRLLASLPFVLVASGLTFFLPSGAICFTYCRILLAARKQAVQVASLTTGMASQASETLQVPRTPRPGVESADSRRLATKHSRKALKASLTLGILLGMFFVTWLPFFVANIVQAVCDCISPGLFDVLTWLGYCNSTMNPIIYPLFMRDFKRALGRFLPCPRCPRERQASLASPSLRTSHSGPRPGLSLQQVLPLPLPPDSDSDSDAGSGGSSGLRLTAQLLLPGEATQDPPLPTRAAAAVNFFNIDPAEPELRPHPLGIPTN

[9] = target: Alpha-2C adrenergic receptor (Homo sapiens, UniProt P18825); assay: Binding affinity to human recombinant alpha2C adrenergic receptor
[10] = target: Sodium-dependent serotonin transporter (Homo sapiens, UniProt P31645); assay: Binding affinity to human recombinant SERT
[11] = target: 5-hydroxytryptamine receptor 3A (Homo sapiens, UniProt P46098); assay: Binding affinity to human recombinant 5HT3 receptor
[12] = target: 5-hydroxytryptamine receptor 2B (Homo sapiens, UniProt P41595); assay: Binding affinity to human recombinant 5HT2B receptor
[13] = target: Beta-1 adrenergic receptor (Homo sapiens, UniProt P08588); assay: Binding affinity to human recombinant beta1 adrenergic receptor
Chain of Beta-1 adrenergic receptor (P08588 whole entry): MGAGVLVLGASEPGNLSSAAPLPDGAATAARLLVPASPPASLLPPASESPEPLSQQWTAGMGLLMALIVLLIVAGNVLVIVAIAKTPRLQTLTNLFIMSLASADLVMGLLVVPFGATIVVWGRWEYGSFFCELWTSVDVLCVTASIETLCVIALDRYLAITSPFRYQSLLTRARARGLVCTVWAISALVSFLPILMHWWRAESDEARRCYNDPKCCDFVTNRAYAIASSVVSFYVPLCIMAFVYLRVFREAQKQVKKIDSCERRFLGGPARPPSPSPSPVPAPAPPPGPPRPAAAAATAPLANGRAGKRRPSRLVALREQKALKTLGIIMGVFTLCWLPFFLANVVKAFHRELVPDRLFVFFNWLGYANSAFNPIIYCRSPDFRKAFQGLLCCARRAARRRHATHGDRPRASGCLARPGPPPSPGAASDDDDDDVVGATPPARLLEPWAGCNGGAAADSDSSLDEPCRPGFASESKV

D(1A) dopamine receptor = D(1A) dopamine receptor (Homo sapiens, UniProt P21728); assay: Binding affinity to human recombinant Dopamine D1 receptor
[14] = target: 5-hydroxytryptamine receptor 1E (Homo sapiens, UniProt P28566); assay: Binding affinity to human recombinant 5HT1E receptor
Chain of 5-hydroxytryptamine receptor 1E (P28566 whole entry): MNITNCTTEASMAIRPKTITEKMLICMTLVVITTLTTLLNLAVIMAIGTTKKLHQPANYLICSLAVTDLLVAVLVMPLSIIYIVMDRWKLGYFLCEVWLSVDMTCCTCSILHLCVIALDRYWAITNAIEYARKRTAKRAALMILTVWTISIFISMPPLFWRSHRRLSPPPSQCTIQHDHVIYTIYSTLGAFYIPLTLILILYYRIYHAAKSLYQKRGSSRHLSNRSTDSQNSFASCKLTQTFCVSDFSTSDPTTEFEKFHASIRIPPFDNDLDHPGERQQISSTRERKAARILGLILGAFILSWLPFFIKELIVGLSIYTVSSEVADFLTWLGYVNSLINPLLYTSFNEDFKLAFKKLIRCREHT

[15] = target: Beta-2 adrenergic receptor (Homo sapiens, UniProt P07550); assay: Binding affinity to human recombinant beta2 adrenergic receptor
[16] = target: Muscarinic acetylcholine receptor M2 (Homo sapiens, UniProt P08172); assay: Binding affinity to human recombinant M2 receptor
[17] = target: Alpha-1A adrenergic receptor (Homo sapiens, UniProt P35348); assay: Binding affinity to human recombinant alpha1A adrenergic receptor
[18] = target: Sigma non-opioid intracellular receptor 1 (Homo sapiens, UniProt Q99720); assay: Binding affinity to human recombinant sigma1 receptor
[19] = target: Muscarinic acetylcholine receptor M3 (Homo sapiens, UniProt P20309); assay: Binding affinity to human recombinant M3 receptor
[20] = target: 5-hydroxytryptamine receptor 1D (Homo sapiens, UniProt P28221); assay: Binding affinity to human recombinant 5HT1D receptor; method in brief: as §1
Chain of 5-hydroxytryptamine receptor 1D (P28221 whole entry): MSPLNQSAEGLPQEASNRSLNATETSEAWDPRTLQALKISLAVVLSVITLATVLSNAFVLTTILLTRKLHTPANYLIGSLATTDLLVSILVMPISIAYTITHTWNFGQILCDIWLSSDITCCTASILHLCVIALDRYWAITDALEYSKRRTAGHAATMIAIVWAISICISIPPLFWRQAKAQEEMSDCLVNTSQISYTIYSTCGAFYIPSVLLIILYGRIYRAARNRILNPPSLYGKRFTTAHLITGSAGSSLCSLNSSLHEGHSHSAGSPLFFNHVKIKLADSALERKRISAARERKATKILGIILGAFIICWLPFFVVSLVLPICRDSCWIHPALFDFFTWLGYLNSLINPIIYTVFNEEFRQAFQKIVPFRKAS

[21] = target: Muscarinic acetylcholine receptor M1 (Homo sapiens, UniProt P11229); assay: Binding affinity to human recombinant M1 receptor
Chain of Muscarinic acetylcholine receptor M1 (P11229 whole entry): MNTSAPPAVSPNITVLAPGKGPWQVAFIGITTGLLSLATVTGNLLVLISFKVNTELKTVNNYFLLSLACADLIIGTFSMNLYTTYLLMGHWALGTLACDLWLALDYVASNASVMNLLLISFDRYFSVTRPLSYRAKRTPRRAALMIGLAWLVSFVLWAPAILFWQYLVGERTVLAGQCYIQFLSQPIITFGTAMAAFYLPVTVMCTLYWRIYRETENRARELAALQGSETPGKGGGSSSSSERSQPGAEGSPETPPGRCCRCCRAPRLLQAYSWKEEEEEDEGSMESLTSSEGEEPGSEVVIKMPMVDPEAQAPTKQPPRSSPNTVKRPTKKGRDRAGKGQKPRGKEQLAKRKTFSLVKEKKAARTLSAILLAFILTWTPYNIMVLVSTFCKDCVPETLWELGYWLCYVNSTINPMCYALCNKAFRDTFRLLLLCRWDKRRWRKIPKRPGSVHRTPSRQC

[22] = target: Alpha-1B adrenergic receptor (Homo sapiens, UniProt P35368); assay: Binding affinity to human recombinant alpha1B adrenergic receptor
D(2) dopamine receptor = D(2) dopamine receptor (Homo sapiens, UniProt P14416); assay: Binding affinity to human recombinant Dopamine D2 receptor
D(1B) dopamine receptor = D(1B) dopamine receptor (Homo sapiens, UniProt P21918); assay: Binding affinity to human recombinant Dopamine D5 receptor
[23] = target: Muscarinic acetylcholine receptor M4 (Homo sapiens, UniProt P08173); assay: Binding affinity to human recombinant M4 receptor
[24] = target: 5-hydroxytryptamine receptor 2C (Homo sapiens, UniProt P28335); assay: Binding affinity to human recombinant 5HT2C receptor
D(4) dopamine receptor = D(4) dopamine receptor (Homo sapiens, UniProt P21917); assay: Binding affinity to human recombinant Dopamine D4 receptor
Chain of D(4) dopamine receptor (P21917 whole entry): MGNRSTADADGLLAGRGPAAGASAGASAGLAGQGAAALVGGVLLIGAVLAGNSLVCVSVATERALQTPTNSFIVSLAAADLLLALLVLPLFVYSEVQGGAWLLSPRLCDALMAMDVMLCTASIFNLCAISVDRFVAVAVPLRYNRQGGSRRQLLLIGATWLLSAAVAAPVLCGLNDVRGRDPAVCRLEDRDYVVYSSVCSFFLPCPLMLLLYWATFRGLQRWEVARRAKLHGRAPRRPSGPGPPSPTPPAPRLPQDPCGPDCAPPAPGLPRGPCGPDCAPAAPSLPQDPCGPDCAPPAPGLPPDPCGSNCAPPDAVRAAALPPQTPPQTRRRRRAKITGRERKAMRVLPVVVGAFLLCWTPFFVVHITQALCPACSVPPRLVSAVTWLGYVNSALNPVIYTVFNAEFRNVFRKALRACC

[25] = target: 5-hydroxytryptamine receptor 1A (Homo sapiens, UniProt P08908); assay: Binding affinity to human recombinant 5HT1A receptor
Chain of 5-hydroxytryptamine receptor 1A (P08908 whole entry): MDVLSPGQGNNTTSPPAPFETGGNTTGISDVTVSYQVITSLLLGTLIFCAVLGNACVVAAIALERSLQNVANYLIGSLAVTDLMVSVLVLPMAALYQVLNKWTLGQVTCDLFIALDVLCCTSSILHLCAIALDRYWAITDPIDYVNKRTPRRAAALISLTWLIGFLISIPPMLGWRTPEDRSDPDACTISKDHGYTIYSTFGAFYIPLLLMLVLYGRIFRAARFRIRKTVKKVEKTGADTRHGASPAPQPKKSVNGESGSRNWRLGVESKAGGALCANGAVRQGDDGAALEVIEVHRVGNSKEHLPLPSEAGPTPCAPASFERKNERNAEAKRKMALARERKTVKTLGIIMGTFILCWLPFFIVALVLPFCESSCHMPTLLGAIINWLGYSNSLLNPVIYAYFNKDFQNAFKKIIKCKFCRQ

[26] = target: Beta-3 adrenergic receptor (Homo sapiens, UniProt P13945); assay: Binding affinity to human recombinant beta3 adrenergic receptor
[27] = target: Muscarinic acetylcholine receptor M5 (Homo sapiens, UniProt P08912); assay: Binding affinity to human recombinant M5 receptor; method in brief: as §1
[28] = target: 5-hydroxytryptamine receptor 7 (Homo sapiens, UniProt P34969); assay: Binding affinity to human recombinant 5HT7 receptor
Chain of 5-hydroxytryptamine receptor 7 (P34969 whole entry): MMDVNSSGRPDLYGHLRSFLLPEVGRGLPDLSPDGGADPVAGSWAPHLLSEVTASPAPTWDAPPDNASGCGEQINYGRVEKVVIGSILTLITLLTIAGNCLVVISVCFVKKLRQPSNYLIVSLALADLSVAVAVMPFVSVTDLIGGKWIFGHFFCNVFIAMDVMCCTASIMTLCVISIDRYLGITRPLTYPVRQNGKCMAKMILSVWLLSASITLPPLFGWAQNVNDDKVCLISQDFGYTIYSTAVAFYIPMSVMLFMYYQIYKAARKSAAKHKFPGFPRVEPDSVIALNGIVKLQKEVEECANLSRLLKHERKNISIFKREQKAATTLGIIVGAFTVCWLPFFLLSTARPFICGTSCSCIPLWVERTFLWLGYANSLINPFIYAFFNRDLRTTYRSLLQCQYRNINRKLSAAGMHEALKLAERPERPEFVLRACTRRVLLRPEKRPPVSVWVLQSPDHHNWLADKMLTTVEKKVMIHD

Histamine H4 receptor = Histamine H4 receptor (Homo sapiens, UniProt Q9H3N8); assay: Binding affinity to human recombinant H4 receptor
[29] = target: 5-hydroxytryptamine receptor 1B (Homo sapiens, UniProt P28222); assay: Binding affinity to human recombinant 5HT1B receptor
Chain of 5-hydroxytryptamine receptor 1B (P28222 whole entry): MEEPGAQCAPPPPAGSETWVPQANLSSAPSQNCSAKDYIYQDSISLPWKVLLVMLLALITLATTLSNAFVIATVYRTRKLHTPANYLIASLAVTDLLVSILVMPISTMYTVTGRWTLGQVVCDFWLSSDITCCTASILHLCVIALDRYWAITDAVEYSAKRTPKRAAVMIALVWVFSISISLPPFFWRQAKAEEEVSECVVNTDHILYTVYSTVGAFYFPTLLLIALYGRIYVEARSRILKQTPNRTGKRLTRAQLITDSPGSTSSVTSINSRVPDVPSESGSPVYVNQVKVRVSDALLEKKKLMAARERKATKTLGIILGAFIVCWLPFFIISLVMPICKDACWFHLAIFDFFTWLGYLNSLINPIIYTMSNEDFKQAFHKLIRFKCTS

Histamine H3 receptor = Histamine H3 receptor (Homo sapiens, UniProt Q9Y5N1); assay: Binding affinity to human recombinant H3 receptor expressed in HEK293T cells; assay type: cell-based, HEK-293T

Row | Activity [1] | SMILES | Ki [2] | Ki [3] | Ki [4] | Ki (D(3) dopamine receptor) | Ki [5] | Ki (Histamine H2 receptor) | Ki (Histamine H1 receptor) | Ki [6] | Ki [7] | Ki [8] | Ki [9] | Ki [10] | Ki [11] | Ki [12] | Ki [13] | Ki (D(1A) dopamine receptor) | Ki [14] | Ki [15] | Ki [16] | also measured
1 | 83% | COc1ccc2c(c1)C(=O)O[C@]21CC[C@H](C(=O)N(C)CCN2CCCCC2)CC1 |  |  |  |  |  |  |  |  |  |  |  |  |  |  |  |  |  |  |  | 
2 | > 90% | CNC(=O)c1ccc(Oc2ccc3c(c2)CCN(C2CCC2)CC3)nc1 |  |  |  |  |  |  |  |  |  |  |  |  |  |  |  |  |  |  |  | 
3 |  | C[C@@H]1CCCN1CCc1cc2cc(C(=O)c3ccc(F)cc3)ccc2o1 | > 10 µM | > 10 µM | 2.72 µM | > 10 µM | > 10 µM | 1.71 µM | 5.44 µM | > 10 µM | > 10 µM | > 10 µM | > 10 µM | > 10 µM | > 10 µM | 3.15 µM | > 10 µM | > 10 µM | > 10 µM | > 10 µM | 0.462 µM | Ki [17]: > 10 µM; Ki [18]: > 10 µM; Ki [19]: 0.204 µM; Ki [20]: 6.38 µM; Ki [21]: 3.27 µM; Ki [22]: > 10 µM; Ki (D(2) dopamine receptor): > 10 µM; Ki (D(1B) dopamine receptor): > 10 µM; Ki [23]: 0.351 µM; Ki [24]: > 10 µM; Ki (D(4) dopamine receptor): > 10 µM; Ki [25]: 0.432 µM; Ki [26]: > 10 µM; Ki [27]: 0.437 µM; Ki [28]: > 10 µM; Ki (Histamine H4 receptor): > 10 µM; Ki [29]: > 10 µM
4 |  | C[C@@H]1CCCN1CCc1cc2cc(C(=O)c3ccc([N+](=O)[O-])cc3)ccc2o1 | > 10 µM | > 10 µM | 1.36 µM | > 10 µM | > 10 µM | 0.923 µM | 7.05 µM | 0.137 µM | > 10 µM | > 10 µM | > 10 µM | > 10 µM | > 10 µM | > 10 µM | > 10 µM | > 10 µM | > 10 µM | > 10 µM | 0.681 µM | Ki (Histamine H3 receptor): 0.0004 µM; Ki [17]: > 10 µM; Ki [18]: > 10 µM; Ki [19]: 0.512 µM; Ki [20]: 5.24 µM; Ki [21]: 0.931 µM; Ki [22]: > 10 µM; Ki (D(2) dopamine receptor): > 10 µM; Ki (D(1B) dopamine receptor): > 10 µM; Ki [23]: 0.415 µM; Ki [24]: > 10 µM; Ki (D(4) dopamine receptor): > 10 µM; Ki [25]: > 10 µM; Ki [26]: > 10 µM; Ki [27]: 0.336 µM; Ki [28]: > 10 µM; Ki (Histamine H4 receptor): > 10 µM; Ki [29]: > 10 µM
